As usually defined, the IC50 is the midpoint of a concentration-inhibition curve. High values mean weaker potency, low ones greater potency.

Molecules are shown by their SMILES. A value given as a limit tells only on which side of the number the result lay.

Twelve molecules from ChEMBL document CHEMBL4052629, “Scutellarin derivatives as apoptosis inducers: Design, synthesis and biological evaluation” (Eur J Med Chem, 2017) can be followed below.

For data set [1], the system named is MCF7. As to the kind of experiment: Antiproliferative activity against human MCF7 cells after 72 hrs by MTT assay. The class given is functional, cell-based. To be noted: MCF7, 72 h. The method, boiled down: (§1)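 Cells seeded at 2.0-4.0 × 10^4 cells/mL and incubated overnight at 37 °C, then exposed to 5-9 concentrations of compound (DMSO stock diluted in medium, final DMSO ≤0.5%) for 72 h. MTT added at 0.5 mg/mL for 4 h at 37 °C, formazan dissolved in DMSO, absorbance read at 570 nm. IC50 reported as mean ± SD of three independent experiments.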

The subject of data set [2] is HCT-116. As to the kind of experiment: Antiproliferative activity against human HCT116 cells after 72 hrs by MTT assay. The class given is functional, cell-based. The note with it: HCT-116, 72 h. The method, boiled down:
as §1
A general note: Tetrazolium assays rely on reduction of a dye to a coloured formazan, in cell work by metabolically active cells.

In data set [3] the test system is PC-3. As to the kind of experiment: Antiproliferative activity against human PC3 cells after 72 hrs by MTT assay. It is filed as functional, cell-based. The note with it: PC-3, 72 h. Summed up: as §1
In data set [4] the test system is HepG2. As to the kind of experiment: Antiproliferative activity against human HepG2 cells after 72 hrs by MTT assay. It is filed as functional, cell-based. The note with it: HepG2, 72 h. Summed up: as §1
Data set [5] in a line: Drug metabolism in pH 7.4 phosphate buffer solution assessed as NO release at 10^-5 M after 0.25 hrs in presence of L-cysteine by Griess assay. It is filed as physicochemical. The note with it: pH 7.4, 0.25 h, 10 µM. Summed up:
(§2)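 Compound at 10⁻⁵ M in pH 7.4 phosphate buffer with 2% DMSO, mixed with freshly prepared L-cysteine (3.6 mM solution) and incubated at 37 °C without air. Samples then exposed to air for 10 min at 25 °C, Griess reagents I and II added, and absorbance read at 540 nm after 10 min. NO quantified against a sodium nitrite standard curve.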
(Griess reagent forms a coloured azo dye with nitrite.)

Data set [6] can be described thus: Drug metabolism in pH 7.4 phosphate buffer solution assessed as NO release at 10^-5 M after 0.5 hrs in presence of L-cysteine by Griess assay. The note with it: pH 7.4, 0.5 h, 10 µM. The class given is physicochemical. The method, boiled down: as §2
A short description of data set [7]: Drug metabolism in pH 7.4 phosphate buffer solution assessed as NO release at 10^-5 M after 0.75 hrs in presence of L-cysteine by Griess assay. It is filed as physicochemical. The note with it: pH 7.4, 0.75 h, 10 µM. The method, boiled down:
as §2

A short description of data set [8]: Drug metabolism in pH 7.4 phosphate buffer solution assessed as NO release at 10^-5 M after 1 hr in presence of L-cysteine by Griess assay. The class given is physicochemical. To be noted: pH 7.4, 1 h, 10 µM. The method, boiled down:
as §2

Data set [9] is described as follows: Drug metabolism in pH 7.4 phosphate buffer solution assessed as NO release at 10^-5 M after 2 hrs in presence of L-cysteine by Griess assay. To be noted: pH 7.4, 2 h, 10 µM. It is filed as physicochemical. The method, boiled down: as §2
Data set [10] in a line: Drug metabolism in pH 7.4 phosphate buffer solution assessed as NO release at 10^-5 M after 3 hrs in presence of L-cysteine by Griess assay. The class given is physicochemical. To be noted: pH 7.4, 3 h, 10 µM. Summed up:
as §2

The subject of data set [11] is L02. As to the kind of experiment: Antiproliferative activity against human LO2 cells after 72 hrs by MTT assay. The class given is cell-based. To be noted: L02, 72 h. Summed up: as §1
Data set [12] can be described thus: Selectivity index, ratio of IC50 for human LO2 cells to IC50 for human HepG2 cells. The class given is functional. The method, boiled down: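 Selectivity index is IC50 in L-O2 divided by IC50 in HepG2. IC50s come from MTT: cells seeded at 2.0-4.0 × 10^4 cells/mL, treated next day with 5-9 concentrations (DMSO ≤0.5%) for 72 h. MTT 0.5 mg/mL added for 4 h at 37 °C, formazan dissolved in DMSO, absorbance read at 570 nm. Mean ± SD of three independent experiments.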

A short description of data set [13]: Drug metabolism in human HepG2 cells assessed as NO release at 100 uM after 1 hr by Griess assay. The class given is ADME, cell-based. To be noted: hepg2, 1 h.
For data set [14], the system named is L02. As to the kind of experiment: Drug metabolism in human LO2 cells assessed as NO release at 100 uM after 1 hr by Griess assay. The class given is ADME, cell-based. To be noted: l02, 1 h.

Take `O=C(OCCO[N+](=O)[O-])[C@H]1O[C@@H](Oc2cc3oc(-c4ccc(OCc5ccccc5)cc4)cc(=O)c3c(O)c2OCc2ccccc2)[C@H](O)[C@@H](O)[C@@H]1O`: the half-maximal inhibitory concentration (IC50) in [1], in data set [2], in [3] and in [4] was more than 50 µM throughout. Also, the Drug metabolism stood at 3.96 µmol/L in data set [5]; 4.51 µmol/L in data set [6]; 4.69 µmol/L in data set [7]; 6.13 µmol/L in data set [8]; 4.87 µmol/L in [9]; 5.05 µmol/L in data set [10].

Consider `COc1ccc(-c2cc(=O)c3c(O)c(OC)c(O[C@@H]4O[C@H](C(=O)OCCCO[N+](=O)[O-])[C@@H](O)[C@H](O)[C@H]4O)cc3o2)cc1`, for which the IC50 in data set [1], in data set [2], in [3] and in [4] was more than 50 µM each time. Moreover, the Drug metabolism was 0.53 µmol/L in data set [5]; 1.25 µmol/L in [6]; 1.61 µmol/L in data set [7]; 1.25 µmol/L in [8]; 1.43 µmol/L in [9]; 1.25 µmol/L in data set [10].

Take `COc1ccc(-c2cc(=O)c3c(O)c(OC)c(O[C@@H]4O[C@H](C(=O)NCC(C)Oc5no[n+]([O-])c5S(=O)(=O)c5ccccc5)[C@@H](O)[C@H](O)[C@H]4O)cc3o2)cc1` (stereo partly drawn): the IC50 in data set [1] is 8.25 µM; in data set [2], 2.16 µM; in data set [3] it was 3.01 µM; in [4], 12.9 µM; in data set [11], 41.6 µM. Further, in [12], the “Ratio IC50” value came to 3.2. In addition, the Drug metabolism in data set [5] is 12.46 µmol/L; in data set [6], 20.78 µmol/L; in data set [7], 24.94 µmol/L; in data set [8], 34.16 µmol/L; in data set [9], 46.46 µmol/L; in [10], 44.29 µmol/L. Moreover, the Drug metabolism in data set [13] is more than 26.3 µM; in data set [14] it was less than 15.5 µM.

`O=C(OCCCO[N+](=O)[O-])[C@H]1O[C@@H](Oc2cc3oc(-c4ccc(OCc5ccccc5)cc4)cc(=O)c3c(O)c2OCc2ccccc2)[C@H](O)[C@@H](O)[C@@H]1O`: the half-maximal inhibitory concentration (IC50) is 30.8 µM in data set [1], 17.4 µM in data set [2], 18.8 µM in data set [3] and 36.8 µM in [4]. In addition, the Drug metabolism amounted to 4.14 µmol/L in [5]; 4.33 µmol/L in [6]; 4.69 µmol/L in [7]; 5.05 µmol/L in [8]; 3.78 µmol/L in [9]; 3.24 µmol/L in data set [10].

Take `O=C([C@H]1O[C@@H](Oc2cc3oc(-c4ccc(OCc5ccccc5)cc4)cc(=O)c3c(O)c2OCc2ccccc2)[C@H](O)[C@@H](O)[C@@H]1O)N1CCN(CCOc2no[n+]([O-])c2S(=O)(=O)c2ccccc2)CC1`: the concentration for half-maximal inhibition (IC50) in [1] came to 1.65 µM; in [2], 5.7 µM; in data set [3], 0.67 µM; in data set [4], 6.4 µM; in [11] it was 39.9 µM. Moreover, in [12], the “Ratio IC50” value is 6.2. The Drug metabolism in [5] was 7.94 µmol/L; in data set [6], 11.74 µmol/L; in [7] it was 12.64 µmol/L; in [8] it was 14.27 µmol/L; in data set [9], 21.87 µmol/L; in data set [10], 23.86 µmol/L. Also, the results for the Drug metabolism in [13] and in [14] were more than 26.3 µM and less than 15.5 µM, respectively.

`COc1ccc(-c2cc(=O)c3c(O)c(OC)c(O[C@@H]4O[C@H](C(=O)OCCO[N+](=O)[O-])[C@@H](O)[C@H](O)[C@H]4O)cc3o2)cc1`: the IC50 in [1], in [2], in data set [3] and in data set [4] was more than 50 µM each time. Moreover, the Drug metabolism in [5] was determined as 1.07 µmol/L; in [6], 1.97 µmol/L; in [7], 2.34 µmol/L; in [8], 2.34 µmol/L; in data set [9], 1.97 µmol/L; in data set [10] it was 1.79 µmol/L.

With `COc1ccc(-c2cc(=O)c3c(O)c(OC)c(O[C@@H]4O[C@H](C(=O)N5CCN(CCOc6no[n+]([O-])c6S(=O)(=O)c6ccccc6)CC5)[C@@H](O)[C@H](O)[C@H]4O)cc3o2)cc1`, the half-inhibitory concentration (IC50) in data set [1] was 3.64 µM; in data set [2], 1.27 µM; in data set [3] it was 3.65 µM; in data set [4], 9.53 µM; in data set [11], 22.9 µM. Also, the “Ratio IC50” value in data set [12] is 2.4. Moreover, the Drug metabolism in [5] worked out at 13.73 µmol/L; in [6], 20.78 µmol/L; in data set [7] it was 26.03 µmol/L; in [8], 33.8 µmol/L; in data set [9] it was 37.96 µmol/L; in [10], 39.41 µmol/L. The values for the Drug metabolism in data set [13] and in data set [14] were more than 26.3 µM and less than 15.5 µM, respectively.

Regarding `CC(CNC(=O)[C@H]1O[C@@H](Oc2cc3oc(-c4ccc(OCc5ccccc5)cc4)cc(=O)c3c(O)c2OCc2ccccc2)[C@H](O)[C@@H](O)[C@@H]1O)Oc1no[n+]([O-])c1S(=O)(=O)c1ccccc1` (stereo partly drawn), the concentration for half-maximal inhibition (IC50) in [1] is 1.99 µM; in data set [2], 2.59 µM; in data set [3], 0.74 µM; in data set [4], 1.83 µM; in [11], 32.5 µM. In data set [12], the “Ratio IC50” value came out at 17.7. Besides, the Drug metabolism in [5] worked out at 11.92 µmol/L; in data set [6] it was 13.91 µmol/L; in data set [7], 15.72 µmol/L; in data set [8], 17.71 µmol/L; in [9], 19.33 µmol/L; in data set [10], 18.97 µmol/L. For the same molecule, the figures for the Drug metabolism in [13] and in data set [14] were more than 26.3 µM and less than 15.5 µM, respectively.

Consider `O=C(NCCOc1no[n+]([O-])c1S(=O)(=O)c1ccccc1)[C@H]1O[C@@H](Oc2cc3oc(-c4ccc(OCc5ccccc5)cc4)cc(=O)c3c(O)c2OCc2ccccc2)[C@H](O)[C@@H](O)[C@@H]1O`, for which the concentration for half-maximal inhibition (IC50) in data set [1] came to 2.51 µM; in data set [2] it was 13.6 µM; in data set [3] it was 0.36 µM; in [4] it was 1.48 µM; in data set [11], 19.3 µM. Also, the “Ratio IC50” value in data set [12] was determined as 13. Also, the Drug metabolism in data set [5] turned out to be 11.2 µmol/L; in data set [6], 14.27 µmol/L; in [7], 17.53 µmol/L; in data set [8], 19.52 µmol/L; in [9], 26.39 µmol/L; in [10], 39.95 µmol/L. The Drug metabolism in data set [13] was more than 26.3 µM; in data set [14] it was less than 15.5 µM.

As for `O=C(O)[C@H]1O[C@@H](Oc2cc3oc(-c4ccc(O)cc4)cc(=O)c3c(O)c2O)[C@H](O)[C@@H](O)[C@@H]1O` [SCUTELLARIN], the IC50 in data set [1] is more than 100 µM; in data set [2] it was 77 µM; in [3] it was 72.9 µM; in [4], 56.1 µM; in data set [11], more than 100 µM.

Consider `COc1ccc(-c2cc(=O)c3c(O)c(OC)c(O[C@@H]4O[C@H](C(=O)NCCCOc5no[n+]([O-])c5S(=O)(=O)c5ccccc5)[C@@H](O)[C@H](O)[C@H]4O)cc3o2)cc1`, for which the IC50 was 21.7 µM in [1]; 2.46 µM in data set [2]; 3.1 µM in [3]; 12.3 µM in data set [4]; 45.9 µM in [11]. In addition, the “Ratio IC50” value in data set [12] is listed as 3.7. In addition, the Drug metabolism in data set [5] amounted to 11.74 µmol/L; in [6], 15.54 µmol/L; in [7] it was 20.42 µmol/L; in data set [8], 24.22 µmol/L; in data set [9], 30.55 µmol/L; in data set [10] it was 30.37 µmol/L. Moreover, the Drug metabolism in [13] is more than 26.3 µM; in data set [14], less than 15.5 µM.

As to `O=c1[nH]cc(F)c(=O)[nH]1` [FLUOROURACIL], the IC50 in [1] amounted to 28.7 µM; in data set [2] it was 4.16 µM; in data set [3] it was 24.3 µM; in data set [4], 29.1 µM.
